We go through 14 molecules from ChEMBL document CHEMBL2034980, “N⁴-Phenyl-substituted 2-acetylpyridine thiosemicarbazones: cytotoxicity against human tumor cells, structure-activity relationship studies and investigation on the mechanism of action” (Bioorg Med Chem, 2012).

Experiment [1] can be described thus: Cytotoxicity against human U87 cells expressing wild-type p53 after 48 hrs by MTT assay. It is filed as functional, cell-based, U-87MG ATCC. Particulars: U-87 MG, read-out: pIC50 (converted). In short, it runs like this: (§1)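 MTT assay. Cells were grown in DMEM with 10% FBS and penicillin/streptomycin at 37 °C under 5% CO2, seeded at 1–2×10^3 cells/well and treated 12 h later with 1×10^-12 to 1×10^-5 M ([…] from DMSO stock, final DMSO <0.5%) for 48 h. MTT was added at 0.5 mg mL⁻¹, formazan dissolved in DMSO and read at 570 nm. IC50 is the concentration giving 50% cytotoxicity. Quadruplicates, ≥3 independent experiments.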

In the next experiment the test system is MCF7. Briefly: Cytotoxicity against human MCF7 cells after 48 hrs by MTT assay. It is filed as functional, cell-based. As to conditions: MCF7, 48 h, read-out: pIC50 (converted). In short, it runs like this:
as §1

The test system of another experiment is T98G. Briefly: Cytotoxicity against human T98G cells expressing mutant p53 after 48 hrs by MTT assay. It is filed as functional, cell-based. Particulars: read-out: pIC50 (converted). In short, it runs like this: as §1

`C/C(=N\NC(=S)Nc1ccc(Cl)cc1)c1ccccn1`: the IC50 was 1.7 nM in experiment [1], 8.49 nM with MCF7 and 5.9 nM in the experiment with T98G.
In the case of `C/C(=N\NC(=S)Nc1ccccc1Cl)c1ccccn1`, the IC50 in experiment [1] was 2.6 nM; with MCF7, 0.16 nM; in the experiment on T98G, 1.1 nM.
The like results for `C/C(=N\NC(=S)Nc1cccc(Cl)c1)c1ccccn1` were, in that order, 31 nM, 24 nM and 1 nM.
Take `C/C(=N\NC(=S)Nc1ccccc1[N+](=O)[O-])c1ccccn1`: the figures for the IC50 (in experiment [1]; in the experiment on MCF7; in the experiment with T98G) were 4.3 nM, 5.7 nM and 6.61 nM, respectively.
The like results for `C/C(=N\NC(=S)Nc1ccccc1F)c1ccccn1` were, in that order, 5 nM, 0.39 nM and 3.1 nM.
For `C/C(=N/NC(=S)Nc1ccccc1Cl)c1ccccn1`, the IC50 in experiment [1] was 2.6 nM; with MCF7, 0.16 nM; with T98G, 1.1 nM.
The like results for `C/C(=N/NC(=S)Nc1cccc(Cl)c1)c1ccccn1` were, in that order, 31 nM, 24 nM and 1 nM.
The corresponding values for `C/C(=N\NC(=S)Nc1cccc(I)c1)c1ccccn1` are 83.9 nM, 45 nM and 61 nM.
The like results for `C/C(=N\NC(=S)Nc1ccc(I)cc1)c1ccccn1` were, in that order, 59 nM, 6.61 nM and 64 nM.
Take `C/C(=N\NC(=S)Nc1cccc(F)c1)c1ccccn1`: the figures for the IC50 (in experiment [1]; with MCF7; in the experiment with T98G) were 18 nM, 8.99 nM and 12 nM, respectively.
The corresponding values for `C/C(=N\NC(=S)Nc1ccc(F)cc1)c1ccccn1` are 10 nM, 1.2 nM and 17 nM.
Take `C/C(=N\NC(=S)Nc1ccccc1I)c1ccccn1`: the IC50 in experiment [1] was 6.1 nM; in the experiment with MCF7 it was 4.1 nM; with T98G, 8.09 nM.
As to `C/C(=N\NC(=S)Nc1cccc([N+](=O)[O-])c1)c1ccccn1`, the IC50 was 69 nM in experiment [1], 38 nM in the experiment on MCF7 and 140 nM with T98G.
With `C/C(=N\NC(=S)Nc1ccc([N+](=O)[O-])cc1)c1ccccn1`, the results for the IC50 (in experiment [1]; in the experiment on MCF7; in the experiment with T98G) were 160 nM, 52 nM and 140 nM, respectively.
